Laboratory results as given in ChEMBL document CHEMBL1123307, “Peptides as receptor selectivity modulators of opiate pharmacophores” (J Med Chem, 1986).
Structures can show the parent of a compound that is named as a salt. Residues, ends and D or L forms follow the SMILES beside them. *: point of attachment. X2 = O=C(N/N=C1/CC[C@@]2(O)[C@H]3Cc4ccc(O)c5c4[C@@]2(CCN3CC2CC2)[C@H]1O5)*; X1 = CN1CC[C@]23c4c5ccc(O)c4O[C@H]2/C(=N\NC(=O)*)CC[C@@]3(O)[C@H]1C5

Experiments:
[1] = biological target: Kappa-type opioid receptor (Cavia porcellus, UniProt P41144); assay: Binding affinity against Opioid receptor kappa 1 of guinea pig brain membranes using 1 nM of (-)-[3H]ethylketazocine as radioligand
Method in brief: (§1)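 Incubations in 50 mM Tris buffer, pH 7.4, with 100 mM NaCl and bacitracin (50 μg/mL).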

Mu-type opioid receptor = Mu-type opioid receptor (Cavia porcellus, UniProt P97266); assay: Binding affinity against Opioid receptor mu 1 of guinea pig brain membranes using 0.5 nM of [3H]naloxone as radioligand; method in brief: as §1
Sequence of Mu-type opioid receptor (P97266 whole entry): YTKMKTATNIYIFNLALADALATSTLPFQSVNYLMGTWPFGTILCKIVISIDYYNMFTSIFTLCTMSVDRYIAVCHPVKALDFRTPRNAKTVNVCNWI

Sequence of Kappa-type opioid receptor (P41144 whole entry): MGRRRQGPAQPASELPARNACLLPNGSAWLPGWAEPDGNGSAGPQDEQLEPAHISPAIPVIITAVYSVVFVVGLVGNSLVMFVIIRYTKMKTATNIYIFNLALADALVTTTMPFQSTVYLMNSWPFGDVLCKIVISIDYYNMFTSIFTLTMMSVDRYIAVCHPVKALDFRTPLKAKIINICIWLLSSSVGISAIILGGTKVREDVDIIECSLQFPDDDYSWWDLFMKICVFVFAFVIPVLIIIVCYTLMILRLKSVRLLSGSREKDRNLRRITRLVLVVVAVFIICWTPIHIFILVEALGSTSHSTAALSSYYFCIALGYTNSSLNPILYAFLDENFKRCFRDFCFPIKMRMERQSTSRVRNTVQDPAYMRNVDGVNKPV

CC(C)CC(NC(=O)C(Cc1ccccc1)NC(=O)N/N=C1/CC[C@@]2(O)C3Cc4ccc(O)c5c4C2(CCN3C)[C@H]1O5)C(=O)O (some centres undefined)
Ki [1]: 96 nM | Ki (Mu-type opioid receptor): 14.8 nM

CC(C)CC(NC(=O)C(Cc1ccccc1)NC(=O)N/N=C1/CC[C@@]2(O)C3Cc4ccc(O)c5c4C2(CCN3CC2CC2)[C@H]1O5)C(=O)O (some centres undefined)
Ki [1]: 2.8 nM | Ki (Mu-type opioid receptor): 0.76 nM

CC[C@H](C)[C@H](NC(=O)[C@H](CCCNC(=N)N)NC(=O)[C@H](CCCNC(=N)N)NC(=O)[C@H](CC(C)C)NC(=O)[C@H](Cc1ccccc1)NC(=O)CNC(=O)CNC(=O)[C@@H](N)Cc1ccc(O)cc1)C(=O)OC
Ki [1]: 40 nM | Ki (Mu-type opioid receptor): 340 nM

CC[C@H](C)[C@H](NC(=O)[C@H](CCCN=C(N)N)NC(=O)[C@H](CCCN=C(N)N)NC(=O)[C@H](CC(C)C)NC(=O)[C@H](Cc1ccccc1)NC(=O)N/N=C1/CC[C@@]2(O)[C@H]3Cc4ccc(O)c5c4[C@@]2(CCN3C)[C@H]1O5)C(=O)OC (X1-FLRRI-OMe)
Ki [1]: 9.8 nM | Ki (Mu-type opioid receptor): 15.5 nM

CC[C@H](C)[C@H](NC(=O)[C@H](CCCN=C(N)N)NC(=O)[C@H](CCCN=C(N)N)NC(=O)[C@H](CC(C)C)NC(=O)[C@H](Cc1ccccc1)NC(=O)N/N=C1/CC[C@@]2(O)[C@H]3Cc4ccc(O)c5c4[C@@]2(CCN3CC2CC2)[C@H]1O5)C(=O)OC (X2-FLRRI-OMe)
Ki [1]: 2.2 nM | Ki (Mu-type opioid receptor): 2.3 nM

NC(=O)N/N=C1/CC[C@@]2(O)C3Cc4ccc(O)c5c4C2(CCN3CC2CC2)[C@H]1O5 (some centres undefined) [NALTREXONE SEMICARBAZONE]
Ki [1]: 2.6 nM | Ki (Mu-type opioid receptor): 0.48 nM

CN1CCC23c4c5ccc(O)c4O[C@H]2/C(=N\NC(N)=O)CC[C@@]3(O)C1C5 (some centres undefined) [OXYMORPHONE SEMICARBAZONE HYDROCHLORIDE]
Ki [1]: 179 nM | Ki (Mu-type opioid receptor): 14.5 nM
